Results from ChEMBL document CHEMBL1127395, “Synthesis and antimicrobial activity of novel 3-[(aminopyrimidiniumyl)thio]methyl cephalosporins” (1994).
Values after ≈ are worked out from the molar mass of the structure shown.

Columns and labels:
[1] = tested on: Staphylococcus epidermidis; assay: In vitro minimum inhibitory concentration for Staphylococcus epidermidis (ATCC-12228) by agar dilution method; format: functional; conditions: Staphylococcus epidermidis; read-out: MIC
Outline: (§1)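 Two-fold serial dilutions of each compound dispersed in Mueller-Hinton agar; plates spot-inoculated with 2 μL of standard test strain at 10^7 CFU/mL, incubated 37 °C for 20 h; MIC read as lowest concentration inhibiting growth.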

[2] = tested on: Proteus vulgaris; assay: In vitro minimum inhibitory concentration for Proteus vulgaris (ATCC-6059) by agar dilution method; format: functional; conditions: Proteus vulgaris; read-out: MIC; outline: as §1
[3] = tested on: Klebsiella pneumoniae; assay: In vitro minimum inhibitory concentration for Klebsiella pneumoniae (ATCC-10031) by agar dilution method; format: functional; conditions: Klebsiella pneumoniae; read-out: MIC
[4] = tested on: Klebsiella aerogenes; assay: In vitro minimum inhibitory concentration for Enterobacter aerogenes (ATCC-29751) by agar dilution method; format: functional; conditions: Klebsiella aerogenes; read-out: MIC; outline: as §1
[5] = tested on: Serratia marcescens; assay: In vitro minimum inhibitory concentration for Serratia marcescens (ATCC-27117) by agar dilution method; format: functional; conditions: Serratia marcescens; read-out: MIC; outline: as §1
[6] = tested on: Enterobacter cloacae; assay: In vitro minimum inhibitory concentration for Enterobacter cloacae (ATCC-27508) by agar dilution method; format: functional; conditions: Enterobacter cloacae; read-out: MIC; outline: as §1
[7] = tested on: Pseudomonas aeruginosa; assay: In vitro minimum inhibitory concentration for Pseudomonas aeruginosa (ATCC 10145) by agar dilution method; format: functional; outline: as §1
[8] = tested on: Citrobacter freundii; assay: In vitro minimum inhibitory concentration for Citrobacter freundii (ATCC-8090) by agar dilution method; format: functional; conditions: Citrobacter freundii; read-out: MIC; outline: as §1
[9] = tested on: Escherichia coli; assay: In vitro minimum inhibitory concentration for Escherichia coli (ATCC-10536) by agar dilution method; format: functional; conditions: Escherichia coli; read-out: MIC; outline: as §1
[10] = tested on: Staphylococcus aureus; assay: In vitro minimum inhibitory concentration for Staphylococcus aureus (ATCC 6538p) by agar dilution method; format: functional; conditions: Staphylococcus aureus, ATCC 6538p; read-out: MIC; outline: as §1
[11] = tested on: Pseudomonas aeruginosa; assay: In vitro minimum inhibitory concentration for Pseudomonas aeruginosa (ATCC-27853) by agar dilution method; format: functional; conditions: Pseudomonas aeruginosa; read-out: MIC; outline: as §1
[12] = tested on: Salmonella typhimurium; assay: In vitro minimum inhibitory concentration for Salmonella Typhimurium (ATCC-14028) by agar dilution method; format: functional, Salmonella enterica subsp. enterica serovar Typhimurium; conditions: Salmonella enterica; read-out: MIC; outline: as §1

SMILES	MIC [1]	MIC [2]	MIC [3]	MIC [4]	MIC [5]	MIC [6]	MIC [7]	MIC [8]	MIC [9]	MIC [10]	MIC [11]	MIC [12]
C[n+]1ccc(N)nc1SCC1=C(C(=O)[O-])N2C(=O)C(NC(=O)/C(=N\OC(C)(C)C(=O)O)c3cnc(N)s3)C2SC1 (stereo unspecified)	2 mg/L (≈ 3.29 µM)	0.06 mg/L (≈ 0.0986 µM)	0.03 mg/L (≈ 0.0493 µM)	1 mg/L (≈ 1.64 µM)	0.06 mg/L (≈ 0.0986 µM)	< 0.008 mg/L	2 mg/L (≈ 3.29 µM)	0.03 mg/L (≈ 0.0493 µM)	0.03 mg/L (≈ 0.0493 µM)	4 mg/L (≈ 6.57 µM)	1 mg/L (≈ 1.64 µM)	0.13 mg/L (≈ 0.214 µM)
Cc1cc(C)nc(SCC2=C(C(=O)O)N3C(=O)C(NC(=O)/C(=N\OC(C)(C)C(=O)O)c4cnc(N)s4)C3SC2)n1 (stereo unspecified)	8 mg/L (≈ 13.2 µM)	0.25 mg/L (≈ 0.411 µM)	0.5 mg/L (≈ 0.823 µM)	8 mg/L (≈ 13.2 µM)	2 mg/L (≈ 3.29 µM)	0.5 mg/L (≈ 0.823 µM)	64 mg/L (≈ 105 µM)	0.5 mg/L (≈ 0.823 µM)	0.5 mg/L (≈ 0.823 µM)	32 mg/L (≈ 52.7 µM)	32 mg/L (≈ 52.7 µM)	4 mg/L (≈ 6.58 µM)
Cc1cc(C)[n+](C)c(SCC2=C(C(=O)[O-])N3C(=O)C(NC(=O)/C(=N\OC(C)(C)C(=O)O)c4cnc(N)s4)C3SC2)n1 (stereo unspecified)	8 mg/L (≈ 12.9 µM)	0.06 mg/L (≈ 0.0965 µM)	0.13 mg/L (≈ 0.209 µM)	4 mg/L (≈ 6.43 µM)	0.25 mg/L (≈ 0.402 µM)	0.06 mg/L (≈ 0.0965 µM)	4 mg/L (≈ 6.43 µM)	0.25 mg/L (≈ 0.402 µM)	0.13 mg/L (≈ 0.209 µM)	8 mg/L (≈ 12.9 µM)	4 mg/L (≈ 6.43 µM)	0.5 mg/L (≈ 0.804 µM)
C[n+]1cccnc1SCC1=C(C(=O)[O-])N2C(=O)C(NC(=O)/C(=N\OC(C)(C)C(=O)O)c3cnc(N)s3)C2SC1 (stereo unspecified)	64 mg/L (≈ 108 µM)	0.13 mg/L (≈ 0.219 µM)	0.5 mg/L (≈ 0.842 µM)	16 mg/L (≈ 27 µM)	2 mg/L (≈ 3.37 µM)	0.25 mg/L (≈ 0.421 µM)	8 mg/L (≈ 13.5 µM)	8 mg/L (≈ 13.5 µM)	1 mg/L (≈ 1.68 µM)	128 mg/L (≈ 216 µM)	8 mg/L (≈ 13.5 µM)	1 mg/L (≈ 1.68 µM)

Further lines, results first:

MIC [1]	MIC [2]	MIC [3]	MIC [4]	MIC [5]	MIC [6]	MIC [7]	MIC [8]	MIC [9]	MIC [10]	MIC [11]	MIC [12]	SMILES
2 mg/L (≈ 3.28 µM)	0.03 mg/L (≈ 0.0492 µM)	0.03 mg/L (≈ 0.0492 µM)	0.5 mg/L (≈ 0.82 µM)	0.13 mg/L (≈ 0.213 µM)	0.02 mg/L (≈ 0.0328 µM)	2 mg/L (≈ 3.28 µM)	0.03 mg/L (≈ 0.0492 µM)	0.06 mg/L (≈ 0.0984 µM)	8 mg/L (≈ 13.1 µM)	1 mg/L (≈ 1.64 µM)	0.13 mg/L (≈ 0.213 µM)	CC(C)(O/N=C(\C(=O)NC1C(=O)N2C(C(=O)[O-])=C(CSc3nc(N)cc[n+]3N)CSC12)c1cnc(N)s1)C(=O)O (stereo unspecified)
2 mg/L (≈ 3.02 µM)	0.06 mg/L (≈ 0.0907 µM)	0.06 mg/L (≈ 0.0907 µM)	2 mg/L (≈ 3.02 µM)	0.13 mg/L (≈ 0.196 µM)	0.02 mg/L (≈ 0.0302 µM)	4 mg/L (≈ 6.04 µM)	0.06 mg/L (≈ 0.0907 µM)	0.06 mg/L (≈ 0.0907 µM)	4 mg/L (≈ 6.04 µM)	2 mg/L (≈ 3.02 µM)	0.13 mg/L (≈ 0.196 µM)	CCn1cc[n+]2c(SCC3=C(C(=O)[O-])N4C(=O)C(NC(=O)/C(=N\OC(C)(C)C(=O)O)c5cnc(N)s5)C4SC3)nc(N)cc12 (stereo unspecified)
4 mg/L (≈ 6.04 µM)	0.13 mg/L (≈ 0.196 µM)	0.25 mg/L (≈ 0.378 µM)	4 mg/L (≈ 6.04 µM)	0.5 mg/L (≈ 0.756 µM)	0.03 mg/L (≈ 0.0453 µM)	8 mg/L (≈ 12.1 µM)	0.13 mg/L (≈ 0.196 µM)	0.13 mg/L (≈ 0.196 µM)	8 mg/L (≈ 12.1 µM)	4 mg/L (≈ 6.04 µM)	0.5 mg/L (≈ 0.756 µM)	CNc1cc2n(C)cc[n+]2c(SCC2=C(C(=O)[O-])N3C(=O)C(NC(=O)/C(=N\OC(C)(C)C(=O)O)c4cnc(N)s4)C3SC2)n1 (stereo unspecified)
> 128 mg/L	0.5 mg/L (≈ 0.799 µM)	2 mg/L (≈ 3.2 µM)	16 mg/L (≈ 25.6 µM)	16 mg/L (≈ 25.6 µM)	1 mg/L (≈ 1.6 µM)	32 mg/L (≈ 51.1 µM)	4 mg/L (≈ 6.39 µM)	4 mg/L (≈ 6.39 µM)	> 128 mg/L	16 mg/L (≈ 25.6 µM)	16 mg/L (≈ 25.6 µM)	C[n+]1c(O)cc(O)nc1SCC1=C(C(=O)[O-])N2C(=O)C(NC(=O)/C(=N\OC(C)(C)C(=O)O)c3cnc(N)s3)C2SC1 (stereo unspecified)
